Experimental data taken from ChEMBL document CHEMBL2157924, “Cyclobutane derivatives as novel nonpeptidic small molecule agonists of glucagon-like peptide-1 receptor” (J Med Chem, 2012).

Experiments:
[1] = biological target: T1, Glucagon-like peptide 1 receptor (Rattus norvegicus, UniProt P32301); test: Inhibition of [125I]GLP1 (7-36) amide binding to rat GLP1R expressed in HEK293 cells; assay type: cell-based
T1 sequence (P32301 whole entry): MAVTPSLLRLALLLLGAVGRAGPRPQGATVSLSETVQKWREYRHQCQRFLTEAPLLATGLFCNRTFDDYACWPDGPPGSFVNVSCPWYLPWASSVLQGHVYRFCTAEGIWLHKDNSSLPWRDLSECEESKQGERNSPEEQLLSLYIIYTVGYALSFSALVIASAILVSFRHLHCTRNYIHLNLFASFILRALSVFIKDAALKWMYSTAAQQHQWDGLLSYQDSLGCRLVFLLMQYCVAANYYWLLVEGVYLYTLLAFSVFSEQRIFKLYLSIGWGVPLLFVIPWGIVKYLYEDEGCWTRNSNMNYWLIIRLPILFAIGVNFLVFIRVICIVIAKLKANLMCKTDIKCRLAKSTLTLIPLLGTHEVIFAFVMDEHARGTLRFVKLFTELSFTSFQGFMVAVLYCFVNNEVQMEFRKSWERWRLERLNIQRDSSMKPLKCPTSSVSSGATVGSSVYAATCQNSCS
How it was run: (§1)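 Membranes (17 μg protein) from HEK293 cells stably expressing rat GLP-1R were preincubated 5 h at 4 °C with FlashBlue beads (150 μg). Then 40 pM [125I]GLP-1(7−36) amide or [125I]Exendin(9−39) was added with aprotinin 2 μg/mL, leupeptin 100 μM and test compound at varied concentrations. Incubated overnight at 4 °C, then bound radioactivity counted. Mean ± SEM of two independent experiments.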

[2] = biological target: T1, Glucagon-like peptide 1 receptor; test: Agonist activity at rat GLP1R expressed in HEK293 cells assessed as stimulation of cAMP levels incubated for 6 hrs by multiple response element/cAMP response element (MRE/CRE)-driven reporter gene assay; assay type: functional, cell-based
How it was run: (§2)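 Stable HEK293 line co-expressing rat GLP-1R (pCMV-Tag2B) and a luciferase reporter with 3× MRE plus 1× CRE, seeded at 40000 cells/well and cultured overnight. Compounds in DMSO or GLP-1(7−37) were added for 6 h, then cells were lysed and luciferase read (Steady-Glo). The 10 nM GLP-1 maximum was taken as 100%. Mean ± SEM of two independent experiments; some values come from a single run.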

[3] = biological target: T2, Glucagon-like peptide 1 receptor (Rattus norvegicus) (UniProt P32301); test: Inhibition of [125I]Exendin (9-39) binding to rat GLP1R expressed in HEK293 cells; assay type: cell-based; parameters: concentration or dose not given beside the values; details: concentration not given here; how it was run: as §1
T2 sequence (whole entry): T1 sequence (P32301 whole entry)

[4] = biological target: T2, Glucagon-like peptide 1 receptor (Rattus norvegicus); test: Inhibition of [125I]GLP1 (7-36) amide binding to rat GLP1R expressed in HEK293 cells relative to untreated control; assay type: cell-based; parameters: concentration or dose not given beside the values; details: concentration not given here; how it was run: as §1
[5] = biological target: T2, Glucagon-like peptide 1 receptor (Rattus norvegicus); test: Agonist activity at rat GLP1R expressed in HEK293 cells assessed as stimulation of cAMP levels incubated for 6 hrs by multiple response element/cAMP response element (MRE/CRE)-driven reporter gene assay relative to 10 nM GLP1; assay type: functional, cell-based; how it was run: as §2

SMILES | IC50 [1] | EC50 [2] | inhibition [3] | inhibition [4] | Efficacy [5]
COc1cc([C@H]2[C@](NC(=O)c3ccc(NC(=O)Nc4cccc(F)c4)cc3)(C(=O)O)[C@@H](c3ccc(OC(=O)c4cccs4)c(OC)c3)[C@]2(NC(=O)c2ccc(NC(=O)Nc3cccc(F)c3)cc2)C(=O)O)ccc1OC(=O)c1cccs1 | – | 2710 nM | 4.7% | 3.2% | 7.7%
COc1ccc([C@H]2[C@](NC(=O)c3ccc(NC(=O)OC(C)(C)C)cc3)(C(=O)O)[C@@H](c3ccc(OC)cc3)[C@]2(NC(=O)c2ccc(NC(=O)OC(C)(C)C)cc2)C(=O)O)cc1 | – | 9400 nM | 2.4% | 7.45% | 7.5%
CC(=O)Nc1ccc([C@H]2[C@](NC(=O)c3ccc(NC(=O)OC(C)(C)C)cc3)(C(=O)O)[C@@H](c3ccc(NC(C)=O)cc3)[C@]2(NC(=O)c2ccc(NC(=O)OC(C)(C)C)cc2)C(=O)O)cc1 | – | > 20000 nM | 2.8% | 12.1% | < 15%
COc1cc([C@H]2[C@](NC(=O)c3ccc(NC(=O)C45CC6CC(CC(C6)C4)C5)cc3)(C(=O)O)[C@@H](c3ccc(OC(=O)c4cccs4)c(OC)c3)[C@]2(NC(=O)c2ccc(NC(=O)C34CC5CC(CC(C5)C3)C4)cc2)C(=O)O)ccc1OC(=O)c1cccs1 | 8000 nM | – | 46.8% | 50.7% | 6%
COc1cc([C@H]2[C@](NC(=O)c3ccc(NC(=O)OC(C)(C)C)cc3)(C(=O)O)[C@@H](c3ccc(OCc4ccccc4)c(OC)c3)[C@]2(NC(=O)c2ccc(NC(=O)OC(C)(C)C)cc2)C(=O)O)ccc1OCc1ccccc1 | – | > 20000 nM | 14.3% | 10% | < 15%
COc1cc([C@H]2[C@](NC(=O)c3ccc(NC(=O)C(C)C)cc3)(C(=O)O)[C@@H](c3ccc(OC(C)=O)c(OC)c3)[C@]2(NC(=O)c2ccc(NC(=O)C(C)C)cc2)C(=O)O)ccc1OC(C)=O | – | – | 35.2% | 34.1% | 30%
COc1cc([C@H]2[C@](NC(=O)c3ccc(NC(=O)OC(C)(C)C)cc3)(C(=O)O)[C@@H](c3ccc(NC(C)=O)c(OC)c3)[C@]2(NC(=O)c2ccc(NC(=O)OC(C)(C)C)cc2)C(=O)O)ccc1NC(C)=O | – | > 20000 nM | 9.4% | 32.5% | < 15%
COc1cc([C@H]2[C@](NC(=O)c3ccc(NC(=O)COCc4ccccc4)cc3)(C(=O)O)[C@@H](c3ccc(OC(=O)c4cccs4)c(OC)c3)[C@]2(NC(=O)c2ccc(NC(=O)COCc3ccccc3)cc2)C(=O)O)ccc1OC(=O)c1cccs1 | 1900 nM | – | 45.9% | 57.5% | 12%
COc1cc([C@H]2[C@](NC(=O)c3ccc(NC(=O)Cc4ccccc4)cc3)(C(=O)O)[C@@H](c3ccc(OC(=O)c4cccs4)c(OC)c3)[C@]2(NC(=O)c2ccc(NC(=O)Cc3ccccc3)cc2)C(=O)O)ccc1OC(=O)c1cccs1 | 3200 nM | – | 33.4% | 45.7% | 32%
CC(C)(C)OC(=O)Nc1ccc(C(=O)N[C@]2(C(=O)O)[C@H](c3ccc(OC(=O)c4ccccc4)cc3)[C@@](NC(=O)c3ccc(NC(=O)OC(C)(C)C)cc3)(C(=O)O)[C@@H]2c2ccc(OC(=O)c3ccccc3)cc2)cc1 | – | – | 6.3% | 13.5% | 21.6%
CC(C)(C)OC(=O)Nc1ccc(C(=O)N[C@]2(C(=O)O)[C@H](c3ccc(OCc4ccccc4)cc3)[C@@](NC(=O)c3ccc(NC(=O)OC(C)(C)C)cc3)(C(=O)O)[C@@H]2c2ccc(OCc3ccccc3)cc2)cc1 | – | – | 9.6% | 21.2% | 24.8%
COc1cc([C@H]2[C@](NC(=O)c3ccc(NC(=O)OC(C)(C)C)cc3)(C(=O)O)[C@@H](c3ccc(OC(=O)Cc4ccccc4)c(OC)c3)[C@]2(NC(=O)c2ccc(NC(=O)OC(C)(C)C)cc2)C(=O)O)ccc1OC(=O)Cc1ccccc1 | – | – | 4.8% | 17.5% | 26%
COc1cc([C@H]2[C@](NC(=O)c3ccc(NC(=O)C4CCCCC4)cc3)(C(=O)O)[C@@H](c3ccc(OC(=O)c4cccs4)c(OC)c3)[C@]2(NC(=O)c2ccc(NC(=O)C3CCCCC3)cc2)C(=O)O)ccc1OC(=O)c1cccs1 | 1000 nM | – | 54.8% | 58.9% | 25%

Further lines, results first:

IC50 [1] | EC50 [2] | inhibition [3] | inhibition [4] | Efficacy [5] | SMILES
1200 nM | 749 nM | 45.6% | 53.6% | 87.5% | COc1cc([C@H]2[C@](NC(=O)c3ccc(NC(=O)C4CCC4)cc3)(C(=O)O)[C@@H](c3ccc(OC(=O)c4cccs4)c(OC)c3)[C@]2(NC(=O)c2ccc(NC(=O)C3CCC3)cc2)C(=O)O)ccc1OC(=O)c1cccs1
600 nM | 371 nM | – | – | – | COc1cc([C@H]2[C@](NC(=O)c3ccc(NC(=O)OC(C)(C)C)cc3)(C(=O)O)[C@@H](c3ccc(OC(=O)c4cccs4)c(OC)c3)[C@]2(NC(=O)c2ccc(NC(=O)OC(C)(C)C)cc2)C(=O)O)ccc1OC(=O)c1cccs1 (stereo in doubt) [listing 1 of 2 here]
3400 nM | – | 48.2% | 52.4% | 50% | CCCC(=O)Nc1ccc(C(=O)N[C@]2(C(=O)O)[C@H](c3ccc(OC(=O)c4cccs4)c(OC)c3)[C@@](NC(=O)c3ccc(NC(=O)CCC)cc3)(C(=O)O)[C@@H]2c2ccc(OC(=O)c3cccs3)c(OC)c2)cc1
16200 nM | – | 27.9% | 35.2% | 48% | COc1cc([C@H]2[C@](NC(=O)c3ccc(NC(=O)C(C)N)cc3)(C(=O)O)[C@@H](c3ccc(OC(=O)c4cccs4)c(OC)c3)[C@]2(NC(=O)c2ccc(NC(=O)C(C)N)cc2)C(=O)O)ccc1OC(=O)c1cccs1 (some centres undefined)
– | > 20000 nM | 8.3% | 27.6% | < 15% | COc1cc([C@H]2[C@](NC(=O)c3ccc(NC(=O)OC(C)(C)C)cc3)(C(=O)O)[C@@H](c3ccc(OC(=O)c4ccco4)c(OC)c3)[C@]2(NC(=O)c2ccc(NC(=O)OC(C)(C)C)cc2)C(=O)O)ccc1OC(=O)c1ccco1
– | 8310 nM | < 15% | 43.6% | 43.6% | COc1cc([C@H]2[C@](NC(=O)c3ccc(NC(=O)OC(C)(C)C)cc3)(C(=O)O)[C@@H](c3ccc(OC(C)=O)c(OC)c3)[C@]2(NC(=O)c2ccc(NC(=O)OC(C)(C)C)cc2)C(=O)O)ccc1OC(C)=O
8100 nM | – | 52.7% | 59.3% | 38% | COc1cc([C@H]2[C@](NC(=O)c3ccc(NC(=O)CO)cc3)(C(=O)O)[C@@H](c3ccc(OC(=O)c4cccs4)c(OC)c3)[C@]2(NC(=O)c2ccc(NC(=O)CO)cc2)C(=O)O)ccc1OC(=O)c1cccs1
1300 nM | – | – | 73.4% | 68.2% | COc1cc([C@H]2[C@](NC(=O)c3ccc(NC(=O)OC(C)(C)C)cc3)(C(=O)O)[C@H](c3ccc(OC(=O)c4cccs4)c(OC)c3)[C@]2(NC(=O)c2ccc(NC(=O)OC(C)(C)C)cc2)C(=O)O)ccc1OC(=O)c1cccs1
900 nM | – | 69.7% | 77.3% | 49% | COc1cc([C@H]2[C@](NC(=O)c3ccc(NC(=O)C(C)NC(=O)OC(C)(C)C)cc3)(C(=O)O)[C@@H](c3ccc(OC(=O)c4cccs4)c(OC)c3)[C@]2(NC(=O)c2ccc(NC(=O)C(C)NC(=O)OC(C)(C)C)cc2)C(=O)O)ccc1OC(=O)c1cccs1 (some centres undefined)
– | – | < 15% | 63.7% | 63.7% | CC(C)(C)OC(=O)Nc1ccc(C(=O)N[C@]2(C(=O)O)[C@H](c3ccc(OC(=O)c4cccs4)cc3)[C@@](NC(=O)c3ccc(NC(=O)OC(C)(C)C)cc3)(C(=O)O)[C@@H]2c2ccc(OC(=O)c3cccs3)cc2)cc1
4300 nM | – | 56.3% | 42% | 16.5% | COc1cc([C@H]2[C@](NC(=O)c3ccc(NC(=O)OC(C)(C)C)cc3)(C(=O)O)[C@H](c3ccc(OC(=O)c4cccs4)c(OC)c3)[C@@]2(NC(=O)c2ccc(NC(=O)OC(C)(C)C)cc2)C(=O)O)ccc1OC(=O)c1cccs1
1600 nM | 847 nM | – | – | – | COc1cc([C@H]2[C@](NC(=O)c3ccc(NC(=O)OC(C)(C)C)cc3)(C(=O)O)[C@@H](c3ccc(OC(=O)c4cccs4)c(OC)c3)[C@]2(NC(=O)c2ccc(NC(=O)OC(C)(C)C)cc2)C(=O)O)ccc1OC(=O)c1cccs1 (stereo in doubt; 3)
– | – | 70.5% | 89.8% | 121% | COc1cc([C@H]2[C@](NC(=O)c3ccc(NC(=O)OC(C)(C)C)cc3)(C(=O)O)[C@@H](c3ccc(OC(=O)c4cccs4)c(OC)c3)[C@]2(NC(=O)c2ccc(NC(=O)OC(C)(C)C)cc2)C(=O)O)ccc1OC(=O)c1cccs1 (stereo in doubt) [listing 2 of 2 here]
